# Bioassay records: PubChem, several laboratories
# DDE Tn6 FP inh: inhibitors of Tn6 peptide binding to human fibrin DD(E) | P02675 | Fibrin DD(E) TRITC-Tn6 fluorescence polarization displacement | inhibition, % at 8.3 µM | hit rate 0.21% among 370,000;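 active = inhibition above a per-campaign cutoff: mean of compounds within control limits plus 3 SD, cut at about 15% in these data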;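 note: 0% = median of all compound wells on the plate and 100% = blocking peptide control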
# Target sequence (P02675 whole entry, looked up): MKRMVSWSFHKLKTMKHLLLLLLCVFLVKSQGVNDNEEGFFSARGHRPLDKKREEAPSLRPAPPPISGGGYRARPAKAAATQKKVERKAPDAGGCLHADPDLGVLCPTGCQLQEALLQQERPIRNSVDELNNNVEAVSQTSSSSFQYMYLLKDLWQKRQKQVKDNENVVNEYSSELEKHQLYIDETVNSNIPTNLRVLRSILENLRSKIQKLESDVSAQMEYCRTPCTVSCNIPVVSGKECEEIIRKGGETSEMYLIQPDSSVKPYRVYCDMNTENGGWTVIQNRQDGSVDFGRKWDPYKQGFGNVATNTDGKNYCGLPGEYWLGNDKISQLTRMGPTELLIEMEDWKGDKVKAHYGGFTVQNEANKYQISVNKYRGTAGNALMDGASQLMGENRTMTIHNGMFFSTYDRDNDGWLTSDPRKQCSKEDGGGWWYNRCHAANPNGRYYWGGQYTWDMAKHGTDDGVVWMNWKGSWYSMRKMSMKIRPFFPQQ
# Cardiac RTF inh: cardiac RTF calcium desensitization. inhibition, % at 7.15 µM. hit rate 0.12% among 340,000. IANBD-labeled cardiac RTF, Ca2+ fluorescence;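 active = inhibition above the mean inhibition of all tested compounds plus 3 SD, cut at about 17% in these data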;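 note: assay run at fixed EC70 calcium of 1.6 mM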
# Tn7 DDE FP: DD(E)-Tn7 binding inhibition, primary FP screen | P02675 | FP displacement of FITC-Tn7 peptide from fibrin DD(E); 0% = median of compound wells per plate | inhibition, % at 8.3 µM | hit rate 0.13% among 370,000 | AID 720508;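 active = inhibition above the mean of compounds falling within the control limits plus 3 SD of them, cut at about 14% in these data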;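 note: 0% = plate median of compound wells and 100% = 10 µM Aha-Tn7 peptide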
#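 Measure: % inhibition scaled between sample-field median and high-control FP; Test system: human fibrin DD(E); Quantity: 2 µM final DD(E) protein; Doses: one dose, 8.3 µM nominal; Schedule: compound with protein 10 min, then 3 h after probe, room temperature; Detection: fluorescence polarization; Medium: Tris buffer with calcium and detergent, pH 7.8.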
# cardiac RTF act: cardiac RTF calcium sensitization. P19429+P45379. IANBD-labeled TnC RTF fluorescence at EC20 calcium; 0% EC20 calcium, 100% full calcium. activation, % at 7.2 µM. hit rate 0.24% among 340,000. AID 493008;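 active = activation above the mean over all tested compounds plus 3 SD, cut at about 30% in these data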;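 note: rise in fluorescence read as greater calcium sensitivity of cardiac thin filaments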
# CRFBP-R2 agonist: agonists of human CRF-binding protein/CRF-R2 receptor complex; AID 588473; HEK293 CRF-R2/CRF-BP, calcium dye fluorescence (FLIPR); percent of saturating CRF peptide response; hit rate 0.46% among 350,000; activation, % at 13.2 µM;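 active = activation of at least 50%, plus an integration ratio under a set limit after plate pattern correction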;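 note: plate controls were neutral control wells without compound for no effect and CRF at EC100 for full effect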
# CRFBP-R2 block: CRF-BP/CRF-R2 complex antagonism | HEK293 CRF-R2/CRF-BP, CRF-induced calcium fluorescence | inhibition, % at 11.8 µM | hit rate 0.59% among 350,000 | AID 588475;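 active = inhibition of the ligand-induced calcium signal above about 50% at the single tested concentration, limit read from the data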
# An asterisk follows results filed as active; . = no result given. Rows were chosen to be rich in hits. Some 1.4% of all compounds tested hit in one or more screens of this group.
SMILES,DDE Tn6 FP inh,Cardiac RTF inh,Tn7 DDE FP,cardiac RTF act,CRFBP-R2 agonist,CRFBP-R2 block
CC1(O)c2ccccc2C(=O)N1Cc1ccccc1 (stereo not given),4,-3,-4,-1,-5,-2
CC(C)C[C@H](NC(C)(C)C(=O)NC1CCCCC1)C(=O)NCC(c1ccccc1)c1ccccc1,1,.,-5,.,.,.
O=C(O)C(c1ccccc1)N1C(=O)/C(=C\c2ccc(-c3ccccc3Cl)o2)SC1=S (stereo not given),8,-2,-4,2,91*,-104
COc1ccc(S(=O)(=O)N2CCCCCC2)cc1C(=O)N(C)Cc1ccc(F)cc1,-4,-14,-1,-5,0,-6
O=S1(=O)CC2c3ccccc3CN2CN1C1CCCC1 (stereo not given),10,.,0,.,.,.
COc1ccc(Cn2cc(CN3CC=CS3(=O)=O)nn2)cc1,4,.,-2,.,.,.
O=C(CSc1nnnn1-c1ccccc1)NCCCN1CCCC1=O,-9,4,1,-3,3,57*
CCn1c(C)c(C(C)=O)c(N2CCN(c3ccccc3)CC2)nc1=S,-1,-21,-3,10,60*,-19
O=C(NC(=S)Nc1ccccc1)c1ccc(-c2ccccc2)cc1,1,-15,3,-3,3,-21
CC(C)(C)n1nnnc1C(c1ccc(Cl)cc1)N(Cc1cccnc1)Cc1ccco1 (stereo not given),-2,11,6,-2,8,59*
Cc1cc(/C=C2\SC(=S)N(Cc3ccco3)C2=O)c(C)n1-c1ccccc1,4,-26,3,25,28,-25
Oc1[nH]c2ccccc2c1N=Nc1ccccc1Cl,-6,-89,-2,65*,124*,-97
CCc1ccc(C(O)c2ncc(-c3ccccc3OC)[nH]2)cc1 (stereo not given),0,.,3,.,.,.
O=C(c1ccc([N+](=O)[O-])cc1)N(Cc1ccc(Cl)cc1Cl)N1C(=O)CCCC1=O,6,-5,9,3,53*,-103
O=C1c2ccccc2C(c2nnnn2-c2ccc3c(c2)OCCO3)N1CCc1ccccc1F (stereo not given),4,.,3,.,.,.
CCN(CC)C(=O)c1ncn2c1C(=O)NC[C@H]2C,3,.,-3,.,.,.
Cc1ccccc1NS(=O)(=O)c1cc2c(cc1C)NC(=O)CO2,-5,-9,5,0,60*,-85
CC(NC(=O)COC(=O)c1ccc2c(=O)n3c(nc2c1)CCCCC3)c1ccccc1 (stereo not given),-1,0,2,-2,-1,63*
COc1cc(/C=C(\C#N)c2nc3ccccc3s2)cc([N+](=O)[O-])c1O,-14,2,-7,2,0,61*
CC(C)NC(=O)C1(C)CCN1C(=O)C1(c2ccccc2)CC1 (stereo not given),4,.,-1,.,.,.
CNC(=O)c1c(NC(=O)c2ccc(S(=O)(=O)N(C)c3ccccc3)cc2)sc2c1CCN(C(C)C)C2,0,.,1,.,160*,-122
CCC(=O)OCc1c(C(F)(F)F)nn(C)c1Sc1ccc(F)cc1,-7,-1,-2,0,0,51*
Cc1ccc2nc(-c3ccc(NC(=O)CSc4nnc(-c5cc(C)[nH]n5)n4N)cc3)sc2c1,-11,.,-3,.,.,.
CCCN1C(=O)/C(=C/c2c(NCCCOCC)nc3c(C)cccn3c2=O)SC1=S,2,-7,7,4,113*,-173
CNc1cnc(-c2ccc(C(=O)N3CCOCC3)cc2)cn1,1,.,-8,.,.,.
SMILES,DDE Tn6 FP inh,Cardiac RTF inh,Tn7 DDE FP,cardiac RTF act,CRFBP-R2 agonist,CRFBP-R2 block
CCOc1cccc(CNCCO)c1OCc1ccc(Cl)cc1Cl,-4,4,-4,-5,1,-32
Cc1ccc2c(c1)C(CS(=O)(=O)NC1CCCC1)NC2 (stereo not given),2,.,-8,.,.,.
Cc1c(N=Nc2c(-c3ccc([N+](=O)[O-])cc3)[nH]n(C(N)=S)c2=O)cccc1[N+](=O)[O-],4,15,3,-10,42,66*
Cc1cc(C)nc(/N=C(\N)Nc2ccc(OCCC(C)C)cc2)n1,-4,-5,-3,-9,75*,-35
Cc1cc(C(=O)N/N=C\c2cc(C(C)(C)C)ccc2O)n[nH]1,.,0,.,-6,-2,-7
O=C1Nc2ccccc2/C1=C/c1cnc(-c2ccccc2)[nH]1,0,-63,-8,36*,42,-25
O=c1c2ccccc2c(-c2ccc(O)cc2)nn1-c1cccc(C(F)(F)F)c1,-6,0,3,0,1,57*
CCOc1ccc(NC(=O)/C(C#N)=C/c2ccc(N3CCCC3)c(C)c2)cc1,-2,-51,1,67*,119*,-135
CCN(CC(=O)Nc1c(F)cccc1F)C(=O)c1ccc(S(=O)(=O)N2CCC(C)CC2)cc1,-6,0,-1,2,-1,122*
Cc1cc(C2C(C#N)=C(N)SC(N)=C2C#N)c(C)s1,.,-96,.,41*,104*,-85
CC(=O)c1cc(NC(=O)c2ccc(Cl)cc2)c(=O)oc1/C=C/N(C)C,-3,-46,-3,27,79*,-90
O=S1(=O)N[C@H](Cc2ccccc2)COc2cc(Br)ccc21,-9,.,1,.,.,.
O=C(c1cccs1)C1CCN(c2ncnc3sccc23)CC1,-6,.,0,.,.,.
[O-][n+]1c2c(c3c4non(O)c4ccc31)CCCC2,-3,-9,0,-18,85*,53*
CCN(CC(=O)Nc1c(F)cccc1F)C(=O)c1ccc(S(=O)(=O)N2CCCCCC2)cc1,-9,-12,-10,2,0,-3
c1cc(-c2ccc(N3CCOCC3)cc2)n2ccnc2c1,-1,.,3,.,.,.
O=C(CSCc1ccccc1Br)NNC(=S)NCc1ccco1,0,-3,-1,-3,-1,77*
CCCC1=C(C(=O)OCC)C(c2cccnc2)n2nc(C)nc2N1 (stereo not given),2,-2,0,-3,0,114*
Cc1ccc2nc(-c3ccccc3)c(Cc3ccsc3)n2c1,-8,.,4,.,.,.
COc1ccc(NC(=S)N2CCC(N(C)CCN3CCOCC3)CC2)cc1Cl,9,-15,7,1,-8,52*
CC1(C)COCN1S(=O)(=O)c1ccc(C(=O)Nc2nnc(-c3ccc(Cl)s3)o2)cc1,.,.,.,.,90*,22
Cc1nc2c(s1)sc1ccccc12,0,0,-2,2,1,51*
COc1ccc(/C=C2\OC(=S)N(C)C2=O)cc1,3,-4,-2,-2,-2,1
